Data published in ChEMBL document CHEMBL4130482, “Synthesis and Antimicrobial Evaluation of Fire Ant Venom Alkaloid Based 2-Methyl-6-alkyl-Δ1,6-piperideines” (J Nat Prod, 2017).
≈ marks a conversion by molar mass, not a printed value. Calls of active or inactive are those of the source. No cut-off for these calls is given here.

Columns and labels:
Enterococcus faecium [1] = assay: Antimicrobial activity against vancomycin-resistant Enterococcus faecium ATCC 700221 at 20 ug/ml by CLSI method; format: functional, organism-based
Cryptococcus neoformans = assay: Antimicrobial activity against Cryptococcus neoformans ATCC 90113 after 72 hrs by CLSI method; format: functional, organism-based; conditions: ATCC 90113, 72 h
In short: (§1)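 Antifungal susceptibility was tested by a modified CLSI (formerly NCCLS) broth method. Strains were C. neoformans ATCC 90113, C. albicans ATCC 90028, and A. fumigatus ATCC 204305, obtained from ATCC. Amphotericin B served as the positive control.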

Trypanosoma brucei = assay: Antitrypanosomal activity against trypomastigote form of Trypanosoma brucei after 72 hrs by Alamar blue assay; format: functional, organism-based
In short: (§2)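 Alamar Blue viability assay on L. donovani promastigotes, axenic amastigotes, THP1-cell amastigotes, and T. brucei trypomastigotes. Organisms at 2 × 10^6 cells/mL were exposed to serially diluted compounds for 72 h at 26 °C. IC50 and IC90 were determined. Test compounds were run up to 10 μg/mL. Values are means with standard deviations from two independent experiments, each in duplicate.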

Leishmania donovani [2] = assay: Antileishmanial activity against promastigote form of Leishmania donovani after 72 hrs by Alamar blue assay; format: functional, organism-based; in short: as §2
Staphylococcus aureus = assay: Antimicrobial activity against methicillin-resistant Staphylococcus aureus ATCC 1708 at 20 ug/ml by CLSI method; format: functional, organism-based
Candida albicans [3] = assay: Antimicrobial activity against Candida albicans ATCC 90028 after 48 hrs by CLSI method; format: functional, organism-based; in short: as §1
Aspergillus fumigatus = assay: Antimicrobial activity against Aspergillus fumigatus ATCC 204305 at 20 ug/ml after 48 hrs by CLSI method; format: functional, organism-based
Pseudomonas aeruginosa = assay: Antimicrobial activity against Pseudomonas aeruginosa ATCC 2108 at 20 ug/ml by CLSI method; format: functional, organism-based
THP-1 = assay: (§3) Cytotoxicity against human THP1 cells; format: cell-based; conditions: Homo sapiens, THP-1
In short: (§4)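 Human THP-1 cells were exposed to test compounds at up to 10 μg/mL. Values are from two independent experiments, each with two replicates.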

[4] = as §3; format: cell-based, THP-1; conditions: human, THP-1 cells; in short: as §4
Leishmania donovani [5] = assay: Antileishmanial activity against […] amastigote form of Leishmania donovani after 72 hrs by Alamar blue assay; format: functional, organism-based; in short: as §2
Leishmania donovani [6] = assay: Antileishmanial activity against amastigote form of Leishmania donovani infected in human THP1 cells after 72 hrs by Alamar blue assay; format: functional, organism-based; conditions: THP-1, 72 h; in short: as §2
Escherichia coli = assay: Antimicrobial activity against Escherichia coli ATCC 2452 at 20 ug/ml by CLSI method; format: functional, organism-based
Enterococcus faecium [7] = assay: Antimicrobial activity against vancomycin-resistant Enterococcus faecium ATCC 700221 by CLSI method; format: functional, organism-based
In short: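 VRE E. faecium ATCC 700221 strain, tested by a modified CLSI susceptibility method. Methicillin and vancomycin served as positive controls. The read-outs were 50% growth inhibition (IC50) and minimum inhibitory concentration (MIC).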

Candida albicans [8] = assay: Antimicrobial activity against Candida albicans ATCC 90028 at 20 ug/ml after 48 hrs by CLSI method; format: functional, organism-based
Enterococcus faecium [9] = assay: Antimicrobial activity against vancomycin-resistant Enterococcus faecium ATCC 700221 at 2 ug/ml by CLSI method; format: functional, organism-based

Row | Compound | Activity (Enterococcus faecium [1]) | IC50 (Cryptococcus neoformans) | MIC (Cryptococcus neoformans) | IC50 (Trypanosoma brucei) | IC90 (Trypanosoma brucei) | IC50 (Leishmania donovani [2]) | IC90 (Leishmania donovani [2]) | Activity (Staphylococcus aureus) | IC50 (Candida albicans [3]; ATCC 90028, 48 h) | Activity (Aspergillus fumigatus) | Activity (Pseudomonas aeruginosa) | IC50 (THP-1) | IC90 [4] | IC50 (Leishmania donovani [5]) | IC90 (Leishmania donovani [5]) | IC50 (Leishmania donovani [6]) | IC90 (Leishmania donovani [6]) | Activity (Escherichia coli) | MIC (Candida albicans [3]; ATCC 90028, 48 h) | further results
1 | CCCCCCCCCCCCCCC1=NC(C)CCC1 (configuration not stated) | inactive | 8.3 µg/mL (≈ 28.3 µM) | 13.3 µg/mL (≈ 45.3 µM) | 4 µg/mL (≈ 13.6 µM) | 6.8 µg/mL (≈ 23.2 µM) | 6.7 µg/mL (≈ 22.8 µM) | 9 µg/mL (≈ 30.7 µM) | inactive | 17.1 µg/mL (≈ 58.3 µM) | inactive | inactive | > 10 µg/mL | > 10 µg/mL | > 10 µg/mL | > 10 µg/mL | 3.4 µg/mL (≈ 11.6 µM) | 8.8 µg/mL (≈ 30 µM) | inactive | – | MIC (Candida albicans [3]): inactive
2 | CCCCCCCCCCCCCCCC1=NC(C)CCC1 (configuration not stated) | – | 6.6 µg/mL (≈ 21.5 µM) | 10 µg/mL (≈ 32.5 µM) | 2.7 µg/mL (≈ 8.78 µM) | 3.6 µg/mL (≈ 11.7 µM) | 5.7 µg/mL (≈ 18.5 µM) | 7.9 µg/mL (≈ 25.7 µM) | inactive | 12.4 µg/mL (≈ 40.3 µM) | inactive | inactive | > 10 µg/mL | > 10 µg/mL | > 10 µg/mL | > 10 µg/mL | 3.1 µg/mL (≈ 10.1 µM) | > 10 µg/mL | inactive | 20 µg/mL (≈ 65 µM) | IC50 (Enterococcus faecium [7]): 19.4 µg/mL (≈ 63.1 µM); MIC (Enterococcus faecium [7]): 20 µg/mL (≈ 65 µM)
3 | NCCCC(N)(C(=O)O)C(F)F (configuration not stated) [EFLORNITHINE] | – | – | – | 6.1 µg/mL (≈ 33.5 µM) | 12.1 µg/mL (≈ 66.4 µM) | – | – | – | – | – | – | – | – | – | – | – | – | – | – | –
4 | CCCCCCCCCCCCCCCCC1=NC(C)CCC1 (configuration not stated) | inactive | 9.9 µg/mL (≈ 30.8 µM) | 20 µg/mL (≈ 62.2 µM) | 3.5 µg/mL (≈ 10.9 µM) | 6.5 µg/mL (≈ 20.2 µM) | 5 µg/mL (≈ 15.5 µM) | 8.3 µg/mL (≈ 25.8 µM) | inactive | – | inactive | inactive | > 10 µg/mL | > 10 µg/mL | > 10 µg/mL | > 10 µg/mL | > 10 µg/mL | > 10 µg/mL | inactive | – | Activity (Candida albicans [8]): inactive
5 | C[C@@H]1[C@H](O)[C@@H](C)/C=C/C=C/C=C/C=C/C=C/C=C/C=C/[C@H](O[C@@H]2O[C@H](C)[C@@H](O)[C@H](N)[C@@H]2O)C[C@@H]2O[C@](O)(C[C@@H](O)C[C@@H](O)[C@H](O)CC[C@@H](O)C[C@@H](O)CC(=O)O[C@H]1C)C[C@H](O)[C@H]2C(=O)O [AMPHOTERICIN B] | – | < 0.1 µg/mL | 0.1 µg/mL (≈ 0.108 µM) | – | – | 0.2 µg/mL (≈ 0.216 µM) | 0.5 µg/mL (≈ 0.541 µM) | – | < 0.1 µg/mL | – | – | > 2 µg/mL | > 2 µg/mL | 0.9 µg/mL (≈ 0.974 µM) | 1.4 µg/mL (≈ 1.52 µM) | 0.2 µg/mL (≈ 0.216 µM) | 0.4 µg/mL (≈ 0.433 µM) | – | 0.1 µg/mL (≈ 0.108 µM) | Activity (Enterococcus faecium [9]): inactive
